Calls of active or inactive are those of the source. The calls are words filed in the database; no cut-off is given here. Bridge positions count the residues as written; N and C are the ends. Peptide text beside a SMILES is read from it.
Key:
[1] = biological target: T1, Carboxypeptidase A1 (Homo sapiens, UniProt P15085); experiment: Stability of the compound in Tris buffer assessed as carboxypeptidase A (unknown origin)-mediated compound degradation at pH 7.5 at 37 degC after 4 hrs by UPLC analysis; type: ADME; conditions: pH 7.5, 4 h
T1 sequence (P15085 whole entry): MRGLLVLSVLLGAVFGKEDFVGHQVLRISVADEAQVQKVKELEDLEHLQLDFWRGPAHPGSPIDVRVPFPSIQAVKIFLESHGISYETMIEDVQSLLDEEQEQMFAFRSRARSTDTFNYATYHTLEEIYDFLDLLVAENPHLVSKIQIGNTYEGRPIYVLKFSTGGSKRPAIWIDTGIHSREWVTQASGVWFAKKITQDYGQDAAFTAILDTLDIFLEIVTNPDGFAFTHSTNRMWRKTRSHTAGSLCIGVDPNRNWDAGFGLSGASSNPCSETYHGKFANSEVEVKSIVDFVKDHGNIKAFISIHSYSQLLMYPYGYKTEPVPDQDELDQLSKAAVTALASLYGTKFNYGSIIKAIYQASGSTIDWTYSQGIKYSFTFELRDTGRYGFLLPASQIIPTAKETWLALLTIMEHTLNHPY
How it was run: (§1)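 Peptide was incubated with or without carboxypeptidase A at 50:1 (w/w) in 50 mM Tris/100 mM NaCl pH 7.5 at 37 °C for up to 6 h. Collected peaks were checked by MALDI-TOF, and stability was judged from UPLC peak areas.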

[2] = (§2) Stability of the compound in 100 mM sodium citrate buffer assessed as pepsin (unknown origin)-mediated compound degradation by measuring intact compound level at pH 2.5 at 37 degC after 4 hrs by UPLC analysis; type: ADME; conditions: human, buffer, pH 2.5, 4 h
[3] = Stability of the compound in NH4HCO3 buffer assessed as trypsin (unknown origin)-mediated degradation at pH 7.8 at 37 degC after 1 hr by UPLC analysis; type: ADME; conditions: human, pH 7.8, 1 h
[4] = system: HUVEC; experiment: Cytotoxicity against HUVEC at 10 uM after 24 hrs by Presto Blue-based cell viability assay; conditions: human
How it was run: (§3)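 Cells were seeded at 8 x 10^3 per well in DMEM with 10% FBS and 1% penicillin/streptomycin, at 37 °C under 5% CO2. After 24 h, peptide was added at 0.01–10 µM in triplicate for 24 h. PrestoBlue was then added for 1 h at 37 °C and absorbance read at 570 nm. Controls were 1% Triton X-100 and PBS.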

[5] = system: Staphylococcus aureus; experiment: Antibacterial activity against Staphylococcus aureus ATCC 12600 up to 100 uM by radial diffusion assay; type: functional, organism-based
How it was run: (§4)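 Radial diffusion assay under low-salt conditions (10 mM Na3PO4). Strains were grown in trypticase soy broth. D4R peptide dendrimer was the positive control.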

[6] = biological target: T2, Carboxypeptidase A1 (Bos taurus) (UniProt P00730); experiment: Inhibition of bovine carboxypeptidase A using N-(4-methoxyphenylazoformyl)phenylalanine as substrate at 0.1 to 100 uM
T2 sequence (whole entry): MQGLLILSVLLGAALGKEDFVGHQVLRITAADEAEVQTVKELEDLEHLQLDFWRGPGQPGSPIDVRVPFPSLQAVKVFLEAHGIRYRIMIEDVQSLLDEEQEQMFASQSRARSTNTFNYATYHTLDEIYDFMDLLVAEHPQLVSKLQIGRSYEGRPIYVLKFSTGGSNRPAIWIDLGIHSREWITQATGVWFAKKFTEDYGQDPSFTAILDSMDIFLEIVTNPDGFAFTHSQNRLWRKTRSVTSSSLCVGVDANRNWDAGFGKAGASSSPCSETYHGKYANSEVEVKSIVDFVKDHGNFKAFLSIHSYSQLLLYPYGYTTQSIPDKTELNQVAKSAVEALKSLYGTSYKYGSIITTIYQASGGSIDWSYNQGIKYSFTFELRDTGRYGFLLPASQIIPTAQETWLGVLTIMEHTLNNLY
How it was run: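 Peptide at 0.1–100 µM was combined with 0.1 mM N-(4-methoxyphenylazoformyl)phenylalanine substrate. The reaction was started with 25 nM bovine carboxypeptidase A, and substrate hydrolysis was followed at 350 nm.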

[7] = system: trypsin; experiment: Stability of the compound in NH4HCO3 buffer assessed as trypsin (unknown origin)-mediated degradation by measuring intact compound level at pH 7.8 at 37 degC after 8 hrs by UPLC analysis; type: ADME; conditions: human, read-out: Stability
[8] = system: pepsin; experiment: as §2; type: ADME; conditions: human, pepsin in 100 mM sodium citrate buffer, pH 2.5; read-out: Stability
[9] = system: Vero; experiment: Cytotoxicity against African green monkey Vero cells at 10 uM after 24 hrs by Presto Blue-based cell viability assay; conditions: chlorocebus sabaeus; how it was run: as §3
[10] = system: Escherichia coli; experiment: Antibacterial activity against Escherichia coli ATCC 25922 up to 100 uM by radial diffusion assay; type: functional, organism-based; how it was run: as §4
[11] = system: Candida albicans; experiment: Antifungal activity against Candida albicans 11006 up to 100 uM by radial diffusion assay; type: functional, organism-based; how it was run: as §4
[12] = biological target: T3, carboxypeptidase A (Homo sapiens, UniProt P15085); experiment: Stability of the compound in Tris buffer assessed as carboxypeptidase A (unknown origin)-mediated compound degradation by measuring intact compound level at pH 7.5 at 37 degC after 6 hrs by UPLC analysis; type: ADME; conditions: read-out: Stability; how it was run: as §1
T3 sequence (P15085 whole entry): T1 sequence (P15085 whole entry)

[13] = Stability of the compound in boiling water assessed as compound remaining after 1 hr by UPLC analysis; type: physicochemical; conditions: read-out: Stability
[14] = Hemolytic activity in human type O+ erythrocytes up to 10 uM after 4 hrs by spectrophotometric analysis; type: ADME, cell-based; conditions: erythrocyte
How it was run: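 Erythrocytes came from fresh type O+ blood of a healthy volunteer. Cells were pelleted at 1000 rpm for 15 min, washed three times in PBS and diluted 100X in PBS. Peptide at various concentrations was mixed with an equal volume of cells for 4 h at 37 °C. Plates were spun at 1000 rpm for 5 min and supernatant absorbance read at 415 nm. Controls were 0.1% Triton X-100 and PBS.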

Row | Compound | Stability [1] | Stability [2] | Stability [3] | Activity [4] | Activity [5] | inhibition [6] | remaining at 8 h [7] | remaining at 4 h [8] | Activity [9] | Activity [10] | Activity [11] | remaining at 6 h [12] | remaining at 1 h [13] | Activity [14]
1 | CC(C)C[C@H](NC(=O)[C@@H]1CCCN1C(=O)[C@H](CO)NC(=O)[C@H](Cc1ccccc1)NC(=O)CNC(=O)[C@@H]1CCCN1C(=O)[C@@H]1CCCN1C(=O)[C@H](CCCN=C(N)N)NC(=O)[C@@H](N)CCCCN)C(=O)O | Unstable | Unstable | Unstable | – | – | – | – | – | – | – | – | – | – | –
2 | CC[C@H](C)[C@H](NC(=O)[C@@H](NC(=O)[C@H](CC(N)=O)NC(=O)[C@@H]1CSSC[C@@H]2NC(=O)[C@H](CC(=O)O)NC(=O)[C@H](CO)NC(=O)[C@H](CC(N)=O)NC(=O)[C@H](CO)NC(=O)[C@H](CCCNC(=N)N)NC(=O)[C@@H]3CSSC[C@H](NC(=O)[C@H]([C@@H](C)CC)NC(=O)[C@H](CCCNC(=N)N)NC(=O)[C@H](Cc4c[nH]c5ccccc45)NC(=O)[C@H]([C@@H](C)CC)NC(=O)[C@H]([C@@H](C)CC)NC(=O)[C@H](CC(N)=O)NC2=O)C(=O)N[C@@H](CCCNC(=N)N)C(=O)N[C@@H](CC(=O)O)C(=O)NCC(=O)N[C@@H](CSSC[C@H](NC(=O)[C@H](CC(C)C)NC(=O)[C@@H](N)CCC(N)=O)C(=O)N[C@@H](CC(C)C)C(=O)N[C@@H](CCC(N)=O)C(=O)N3)C(=O)N1)C(C)C)C(=O)O (H-QLCLQCRSNSDCNIIWRICRDGCCNVI-OH; disulfide 3-23, 6-19, 12-24) | – | – | – | Non-toxic | inactive | inactive | 73% | > 90% | Non-toxic | inactive | inactive | > 90% | 96% | Non-toxic
3 | CC(C)C[C@H](NC(=O)[C@H](CCCNC(=N)N)NC(=O)CNC(=O)[C@H](CCCNC(=N)N)NC(=O)[C@H](CCCNC(=N)N)NC(=O)[C@H](Cc1ccc(O)cc1)NC(=O)[C@H](CC(C)C)NC(=O)[C@@H](N)CCCNC(=N)N)C(=O)N[C@@H](Cc1ccc(O)cc1)C(=O)N[C@@H](CCCNC(=N)N)C(=O)N[C@@H](CCCNC(=N)N)C(=O)N[C@@H](CC(N)=O)C(=O)N[C@@H](Cc1cnc[nH]1)C(=O)N[C@H](C(=O)O)C(C)C (H-RLYRRGRLYRRNHV-OH) | Unstable | Unstable | Unstable | – | – | – | – | – | – | – | – | – | – | –
